From ChEMBL document CHEMBL1138768, “A locally active antiinflammatory macrolide (MLD987) for inhalation therapy of asthma” (J Med Chem, 2004) come the findings set out here.

Test [1] in a line: Inhibitory activity against IL-5 production (Anti-CD3 monoclonal antibody stimulated and cultured CD4 positive cells purified from human peripheral blood mononuclear cell). It is filed as functional, cell-based.
A short description of test [2]: Inhibitory activity against IFN-gamma production (Anti-CD3 monoclonal antibody stimulated and cultured CD4 positive cells purified from human peripheral blood mononuclear cell). It is filed as functional, cell-based.
Test [3] is filed under the species Rattus norvegicus. Briefly: Intratracheal dose that inhibits by 50% the allergen OA-induced eosinophil influx in to the airway lumen of actively sensitized rats after -1h, +24h treatment schedule. It is filed as functional. As to conditions: Trachea, inhaled or nasal. The method in brief: (§1)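 Actively sensitized Brown-Norway rats challenged with ovalbumin (OA). Compound given intratracheally, orally or i.v. either 1 h or 6 h before challenge, with a second dose 24 h after challenge. Eosinophils counted in bronchoalveolar lavage fluid; ED50 is the dose inhibiting OA-induced eosinophil influx by 50%; n = 5–20 rats.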

A short description of test [4]: Inhibitory activity against IL-2 receptor in human T-cell jurkat cell line stimulated by phytohemagglutininin and phorbol myristate acetate. The format is cell-based. An outline of the steps: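 Jurkat human T-cell line carrying an IL-2 reporter gene, stimulated with phytohemagglutinin plus phorbol myristate acetate. Values are mean IC50 ± SEM (n = 3–6) or the mean of two experiments.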

Test [5] is filed under the species Rattus norvegicus. Briefly: Intratracheal dose that inhibits by 50% the allergen OA-induced eosinophil influx in to the airway lumen of actively sensitized rats after -6h, +24h treatment schedule. The format is functional. As to conditions: Trachea, inhaled or nasal. The method in brief:
as §1

In test [6] the test system is Rattus norvegicus. Briefly: Oral dose that inhibits by 50% the allergen OA-induced eosinophil influx in to the airway lumen of actively sensitized rats after -1h, +24h treatment schedule. The format is functional. The method in brief: as §1
Test [7] deals with Rattus norvegicus. In words: Intravenous dose that inhibits by 50% the allergen OA-induced eosinophil influx in to the airway lumen of actively sensitized rats after -1h, +24h treatment schedule. It is filed as functional. An outline of the steps:
as §1

The next test deals with PBMC. In words: Inhibitory activity against murine mixed lymphocyte reaction. As to conditions: Mus musculus.
Test [8] is described as follows: Inhibitory activity against calcineurin phosphatase. Also noted: species or system Homo sapiens.
The subject of test [9] is Rattus norvegicus. In words: Oral dose that inhibits by 50% the allergen OA-induced eosinophil influx in to the airway lumen of actively sensitized rats after -6h, +24h treatment schedule. The format is functional. The method in brief:
as §1

Test [10] deals with Rattus norvegicus. In words: Intravenous dose that inhibits by 50% the allergen OA-induced eosinophil influx in to the airway lumen of actively sensitized rats after -6h, +24h treatment schedule. The format is functional. The method in brief: as §1
The nature of test [11]: Inhibitory activity against PPD-induced proliferation of human peripheral blood mononuclear cell (HPBMNC). It is filed as functional. An outline of the steps:
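Human peripheral blood mononuclear cells isolated from blood, stimulated with PPD (M. tuberculosis purified protein derivative). Proliferation read after 5 days in medium with 20% fetal calf serum. Mean IC50 ± SEM (n = 3–6) or the mean of two experiments.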

In general, IC50 refers to the concentration at which inhibition is half-maximal. For orientation: ED50 means the dose at which the effect has come halfway, by size or by number of responders. On to `CCCC1O[C@@H]2C[C@H]3[C@@H]4CCC5=CC(=O)C=C[C@]5(C)[C@H]4[C@@H](O)C[C@]3(C)[C@]2(C(=O)CO)O1` (stereo not given in full) [BUDESONIDE], for which the results for the IC50 in [1] and in test [2] were 0.12 nM and 0.32 nM, respectively. In addition, the ED50 in the test filed under Rattus norvegicus [3] amounted to 0.5 mg/kg.

The term Ki denotes a measure of affinity in units of concentration, obtained from inhibition or displacement. Consider `C=CC[C@@H]1/C=C(\C)C[C@H](C)C[C@H](OC)[C@H]2O[C@@](O)(C(=O)C(=O)N3CCCC[C@H]3C(=O)O[C@H](/C(C)=C/[C@@H]3CC[C@@H](O)[C@H](OC)C3)[C@H](C)[C@@H](O)CC1=O)[C@H](C)C[C@@H]2OC` [TACROLIMUS ANHYDROUS], for which the IC50 is 0.19 nM in test [4]; 0.06 nM in test [1]; 0.06 nM in [2]; 0.29 nM in the test on PBMC; 0.18 nM in test [11]. Also, the ED50 came out at 0.3 mg/kg in the test filed under Rattus norvegicus [5]; 10 mg/kg in the test on Rattus norvegicus [6]; 0.3 mg/kg in the test on Rattus norvegicus [7]; 3 mg/kg in the test on Rattus norvegicus [9]; 0.3 mg/kg in the test filed under Rattus norvegicus [3]; 0.3 mg/kg in the test on Rattus norvegicus [10]. In addition, the Ki in test [8] is 35 nM.
